Measurements reported in ChEMBL document CHEMBL1155875, “Optimization of the central heterocycle of alpha-ketoheterocycle inhibitors of fatty acid amide hydrolase” (J Med Chem, 2008).

Key:
[1] = biological target: T1, Fatty-acid amide hydrolase 1 (Rattus norvegicus, UniProt P97612); assay: Inhibition of rat FAAH expressed in Escherichia coli at pH 9.0
T1 sequence (P97612 whole entry): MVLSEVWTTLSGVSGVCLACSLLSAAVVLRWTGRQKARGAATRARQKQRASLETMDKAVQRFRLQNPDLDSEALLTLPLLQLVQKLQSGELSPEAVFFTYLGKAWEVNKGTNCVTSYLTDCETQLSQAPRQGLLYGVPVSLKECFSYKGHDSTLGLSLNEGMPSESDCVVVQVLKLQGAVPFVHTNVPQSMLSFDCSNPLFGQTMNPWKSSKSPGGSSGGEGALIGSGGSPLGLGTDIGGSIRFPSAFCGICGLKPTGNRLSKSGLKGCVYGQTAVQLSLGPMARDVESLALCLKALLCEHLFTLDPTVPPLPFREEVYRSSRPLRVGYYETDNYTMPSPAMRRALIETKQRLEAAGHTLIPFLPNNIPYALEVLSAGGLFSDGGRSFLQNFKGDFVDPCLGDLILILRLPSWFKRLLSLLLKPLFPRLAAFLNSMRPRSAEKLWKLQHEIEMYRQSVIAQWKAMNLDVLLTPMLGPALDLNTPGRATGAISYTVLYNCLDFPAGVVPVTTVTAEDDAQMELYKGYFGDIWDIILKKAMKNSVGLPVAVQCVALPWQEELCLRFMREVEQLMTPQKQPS

[2] = Selectivity ratio of IC50 for TGH over IC50 for rat FAAH expressed in Escherichia coli
Liver carboxylesterase 1 = biological target: T2, Liver carboxylesterase 1 (Homo sapiens, UniProt P23141); assay: Inhibition of TGH
T2 sequence (P23141 whole entry): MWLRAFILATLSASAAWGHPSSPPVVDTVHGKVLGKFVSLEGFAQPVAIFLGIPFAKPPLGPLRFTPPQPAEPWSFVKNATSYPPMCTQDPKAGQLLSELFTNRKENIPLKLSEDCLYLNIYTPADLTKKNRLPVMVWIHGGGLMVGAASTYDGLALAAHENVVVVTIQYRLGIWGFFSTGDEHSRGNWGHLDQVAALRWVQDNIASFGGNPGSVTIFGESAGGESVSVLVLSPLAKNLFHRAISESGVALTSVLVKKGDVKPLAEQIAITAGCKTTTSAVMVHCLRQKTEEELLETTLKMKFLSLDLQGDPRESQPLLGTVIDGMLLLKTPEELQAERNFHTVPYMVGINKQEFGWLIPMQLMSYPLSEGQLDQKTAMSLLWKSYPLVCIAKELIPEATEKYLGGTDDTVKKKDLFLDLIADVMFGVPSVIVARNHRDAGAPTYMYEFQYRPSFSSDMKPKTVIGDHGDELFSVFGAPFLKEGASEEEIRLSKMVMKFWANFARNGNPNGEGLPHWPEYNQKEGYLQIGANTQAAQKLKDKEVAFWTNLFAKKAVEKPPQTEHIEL
In short: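 Measured in a proteome-wide selectivity screen that globally profiles mammalian serine hydrolases, with TGH among the enzymes detected. Values are reported as IC50 from this screen rather than as Ki from substrate hydrolysis assays.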

[3] = biological target: T3, Neutral cholesterol ester hydrolase 1 (Homo sapiens, UniProt Q6PIU2); assay: Inhibition of KIAA1363 hydrolase
T3 sequence (Q6PIU2 whole entry): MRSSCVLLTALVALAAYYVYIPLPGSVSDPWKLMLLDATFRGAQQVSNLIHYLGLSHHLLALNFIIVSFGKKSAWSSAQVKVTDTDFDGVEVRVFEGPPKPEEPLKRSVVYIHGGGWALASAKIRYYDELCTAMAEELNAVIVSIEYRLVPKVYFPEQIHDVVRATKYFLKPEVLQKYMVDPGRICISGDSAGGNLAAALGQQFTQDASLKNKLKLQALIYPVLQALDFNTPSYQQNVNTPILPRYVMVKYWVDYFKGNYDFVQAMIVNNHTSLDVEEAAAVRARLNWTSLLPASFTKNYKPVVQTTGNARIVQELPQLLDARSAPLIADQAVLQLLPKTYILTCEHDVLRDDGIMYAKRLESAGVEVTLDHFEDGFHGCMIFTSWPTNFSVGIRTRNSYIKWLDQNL

[4] = biological target: T1, Fatty-acid amide hydrolase 1; assay: Inhibition of rat FAAH expressed in Escherichia coli

- Ki [1]: 7 nM
- Ratio IC50 [2]: 20
- IC50 (Liver carboxylesterase 1): 200 nM
- IC50 [3]: > 100000 nM
- IC50 [4]: 10 nM
SMILES: COC(=O)c1nc(C(=O)CCCCCCc2ccccc2)no1
